Measurements taken from ChEMBL document CHEMBL3044548, “Phytotoxic and antimicrobial activities of catechin derivatives” (2004).
Values after ≈ are worked out from the molar mass of the structure shown. Active and inactive are the calls of the source. No cut-off for these calls is given here.

Tests used:
Penicillium sp. [1] = test: Antifungal activity against Penicillium sp. at 12.5 to 25 ug/ml after 96 hr by spectrophotometry; format: functional, organism-based
Procedure, shortened: (§1)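 Spore germination assay. Spores taken from 4-week-old PDA cultures kept in the dark at 24 °C and adjusted to 1 × 10⁵ spores/mL. 100 µL of spores added to serial dilutions of derivatives in PDB, from 1 mg/mL DMSO stocks. Value is the minimum concentration inhibiting germination. DMSO-only controls.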

Aspergillus niger [2] = test: Antifungal activity against Aspergillus niger at 12.5 to 25 ug/ml after 96 hr by spectrophotometry; format: functional, organism-based; procedure, shortened: as §1
Fusarium oxysporum [3] = test: Antifungal activity against Fusarium oxysporum at 12.5 to 25 ug/ml after 96 hr by spectrophotometry; format: functional, organism-based; procedure, shortened: as §1
Trichoderma viride = test: Antifungal activity against Hypocrea rufa at 12.5 to 25 ug/ml after 96 hr by spectrophotometry; format: functional, organism-based; procedure, shortened: as §1
Trichoderma reesei = test: Antifungal activity against Trichoderma reesei at 12.5 to 25 ug/ml after 96 hr by spectrophotometry; format: functional, organism-based; procedure, shortened: as §1
Pseudomonas fluorescens [4] = test: Bactericidal activity against Pseudomonas fluorescens at 3.1 ug/ml after 24 hr by BacLight bacterial viability fluorescence assay; format: functional, organism-based
Erwinia amylovora [5] = test: Bactericidal activity against Erwinia amylovora at 1.6 ug/ml after 24 hr by BacLight bacterial viability fluorescence assay; format: functional, organism-based
[6] = system: Pectobacterium carotovorum; test: Bactericidal activity against Pectobacterium carotovorum at 3.1 ug/ml after 24 hr by BacLight bacterial viability fluorescence assay; format: functional, organism-based
Xanthomonas campestris [7] = test: Bactericidal activity against Xanthomonas euvesicatoria at 6.3 ug/ml after 24 hr by BacLight bacterial viability fluorescence assay; format: functional, organism-based
[8] = system: Pectobacterium carotovorum; test: Antibacterial activity against Pectobacterium carotovorum after 24 hr by spectrophotometry; format: functional
Procedure, shortened: (§2)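 Bacterial isolates grown overnight at 37 °C to OD600 0.2. 5 µL of suspension incubated with serial dilutions of derivatives (100 to 0.05 µg) from 1 mg/mL DMSO stocks, 37 °C for 24 h. OD600 read; net growth is OD after 24 h minus OD at start. Percent inhibition is (untreated − treated)/untreated × 100. Two separate replicates. DMSO-only controls.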

Erwinia amylovora [9] = test: Antibacterial activity against Erwinia amylovora after 24 hr by spectrophotometry; format: functional; procedure, shortened: as §2
Xanthomonas campestris [10] = test: Antibacterial activity against Xanthomonas campestris pv. vesicatoria after 24 hr by spectrophotometry; format: functional; procedure, shortened: as §2
Pseudomonas fluorescens [11] = test: Antibacterial activity against Pseudomonas fluorescens after 24 hr by spectrophotometry; format: functional; procedure, shortened: as §2
Centaurea maculosa [12] = test: Herbicidal activity against Centaurea maculosa assessed as inhibition of root differentiation at 200 ug/ml after 7 days; format: functional, organism-based
Procedure, shortened: (§3)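 Ten-day-old seedlings were placed in 5 mL liquid MS basal medium and given filter-sterilized compound at 10, 50, 100 or 200 µg mL^-1. Controls received a methanol vehicle. Cultures were kept at 27 ± 2 °C, shaken at 90 rpm, under 24 µmol m^-2 s^-1 light for 7 days. Shoot and root differentiation were given as percent inhibition versus untreated control, mean ± SD, n = 5.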

Ocimum basilicum = test: Herbicidal activity against Ocimum basilicum assessed as shoot growth inhibition at 200 ug/ml after 7 days; format: functional, organism-based; procedure, shortened: as §3
Solanum lycopersicum = test: Herbicidal activity against Solanum lycopersicum (tomato) assessed as shoot growth inhibition at 200 ug/ml after 7 days; format: functional, organism-based; procedure, shortened: as §3
Gaillardia aristata = test: Herbicidal activity against Gaillardia aristata assessed as shoot growth inhibition at 200 ug/ml after 7 days; format: functional, organism-based; procedure, shortened: as §3
Arabidopsis thaliana = test: Herbicidal activity against Arabidopsis thaliana assessed as shoot growth inhibition at 200 ug/ml after 7 days; format: functional, organism-based; procedure, shortened: as §3
Centaurea maculosa [13] = test: Herbicidal activity against Centaurea maculosa assessed as shoot growth inhibition at 200 ug/ml after 7 days; format: functional, organism-based; procedure, shortened: as §3
Fusarium oxysporum [14] = test: Antifungal activity against Fusarium oxysporum at 25 ug/ml after 96 hr by spectrophotometry; format: functional, organism-based; procedure, shortened: as §1
Aspergillus niger [15] = test: Antifungal activity against Aspergillus niger at 25 ug/ml after 96 hr by spectrophotometry; format: functional, organism-based
Procedure, shortened: (§4)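 Spores from 4-week-old cultures grown on PDA at 24 °C in the dark were rinsed off in sterile water and adjusted to 1 × 10⁵ spores mL^-1. Spores were incubated with serial dilutions in PDB in 96-well plates at 37 °C under humidity. Controls were DMSO vehicle and (+)-catechin.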

Penicillium sp. [16] = test: Antifungal activity against Penicillium sp. at 25 ug/ml after 96 hr by spectrophotometry; format: functional, organism-based; procedure, shortened: as §4

SMILES | Activity (Penicillium sp. [1]) | Activity (Aspergillus niger [2]) | Activity (Fusarium oxysporum [3]) | Activity (Trichoderma viride) | Activity (Trichoderma reesei) | Activity (Pseudomonas fluorescens [4]) | Activity (Erwinia amylovora [5]) | Activity [6] | Activity (Xanthomonas campestris [7]) | MIC [8] [µg/mL] | MIC (Erwinia amylovora [9]) [µg/mL] | MIC (Xanthomonas campestris [10]) [µg/mL] | MIC (Pseudomonas fluorescens [11]) [µg/mL] | further results
CC1(C)O[C@H]2Cc3c(O)cc(O)cc3O[C@@H]2c2cc(O)c(O)cc21 | inactive | inactive | inactive | inactive | inactive | Active | Active | Active | Active | 1.6 (≈ 4.84 µM) | 3.1 (≈ 9.38 µM) | 6.3 (≈ 19.1 µM) | 3.1 (≈ 9.38 µM) | –
CC1(C)OC2Cc3c(O)cc(O)cc3OC2c2cc(O)c(O)cc21 (racemic) | inactive | inactive | inactive | inactive | inactive | Active | Active | Active | Active | 12.5 (≈ 37.8 µM) | 12.5 (≈ 37.8 µM) | 12.5 (≈ 37.8 µM) | 12.5 (≈ 37.8 µM) | inhibition (Centaurea maculosa [12]): Active; growth inhibition (GI) (Ocimum basilicum): Active; growth inhibition (GI) (Solanum lycopersicum): Active; growth inhibition (GI) (Gaillardia aristata): Active; growth inhibition (GI) (Arabidopsis thaliana): Active; growth inhibition (GI) (Centaurea maculosa [13]): Active
COc1cc(OC)c2c(c1)OC(c1ccc(OC)c(OC)c1)C(O)C2 (racemic) | inactive | inactive | inactive | inactive | inactive | Active | Active | Active | Active | 6.3 (≈ 18.2 µM) | 12.5 (≈ 36.1 µM) | 12.5 (≈ 36.1 µM) | 12.5 (≈ 36.1 µM) | inhibition (Centaurea maculosa [12]): Active; growth inhibition (GI) (Ocimum basilicum): Active; growth inhibition (GI) (Solanum lycopersicum): Active; growth inhibition (GI) (Gaillardia aristata): Active; growth inhibition (GI) (Arabidopsis thaliana): Active; growth inhibition (GI) (Centaurea maculosa [13]): Active
Oc1cc(O)c2c(c1)OC(c1ccc(O)c(O)c1)C(O)C2 (racemic) | inactive | inactive | inactive | inactive | inactive | Active | Active | Active | Active | – | – | – | – | –
CC(=O)Oc1cc(OC(C)=O)c2c(c1)OC(c1ccc(OC(C)=O)c(OC(C)=O)c1)C(OC(C)=O)C2 (racemic) [(+/-)-PENTAACETYLCATECHIN] | inactive | inactive | inactive | inactive | inactive | Active | Active | Active | Active | 25 (≈ 50 µM) | 25 (≈ 50 µM) | 25 (≈ 50 µM) | 12.5 (≈ 25 µM) | –
CC(=O)Oc1cc(OC(C)=O)c2c(c1)O[C@H](c1ccc(OC(C)=O)c(OC(C)=O)c1)[C@@H](OC(C)=O)C2 [CATECHIN PENTAACETATE] | inactive | inactive | – | inactive | inactive | Active | Active | Active | Active | 6.3 (≈ 12.6 µM) | 6.3 (≈ 12.6 µM) | 6.3 (≈ 12.6 µM) | 6.3 (≈ 12.6 µM) | Activity (Fusarium oxysporum [14]): Active
COc1cc(OC)c2c(c1)O[C@H](c1ccc(OC)c(OC)c1)[C@@H](O)C2 [CATECHIN TETRAMETHYLETHER] | – | – | inactive | inactive | inactive | Active | Active | Active | Active | 6.3 (≈ 18.2 µM) | 25 (≈ 72.2 µM) | 25 (≈ 72.2 µM) | 6.3 (≈ 18.2 µM) | Activity (Aspergillus niger [15]): Active; Activity (Penicillium sp. [16]): Active
Oc1cc(O)c2c(c1)O[C@H](c1ccc(O)c(O)c1)[C@@H](O)C2 [CIANIDANOL] | Active | Active | Active | Active | Active | Active | Active | Active | Active | 1.6 (≈ 5.51 µM) | 1.6 (≈ 5.51 µM) | 1.6 (≈ 5.51 µM) | 1.6 (≈ 5.51 µM) | –
